Most compounds without a hit are left out; they make up all but 4% or so of the library.
OX1R antag-1 = blocks the human orexin 1 receptor. AID 485270. OX1R-expressing cells, FRET antagonist read-out. O43613. actives 1.8% (n = 330,000). inhibition, % at 6.6 µM; in the data active = inhibition mostly above about 38%, no sharp cut-off; inactive = mostly below about 40%;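 note: 0% = agonist challenge alone and 100% = reference antagonist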
TAAR1 ag = agonists of human TAAR1. actives 0.99% (n = 360,000). AID 624467. Q96RJ0. CHO RD-HGA16 TAAR1, Fluo-8 calcium fluorescence; vehicle wells 0%, saturating PEA agonist 100%. activation, % at 3 µM;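 active = activation above the mean activation of all test compounds in the run plus 3 SD, cut at about 38% in these data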
Target sequence (Q96RJ0 whole entry, looked up): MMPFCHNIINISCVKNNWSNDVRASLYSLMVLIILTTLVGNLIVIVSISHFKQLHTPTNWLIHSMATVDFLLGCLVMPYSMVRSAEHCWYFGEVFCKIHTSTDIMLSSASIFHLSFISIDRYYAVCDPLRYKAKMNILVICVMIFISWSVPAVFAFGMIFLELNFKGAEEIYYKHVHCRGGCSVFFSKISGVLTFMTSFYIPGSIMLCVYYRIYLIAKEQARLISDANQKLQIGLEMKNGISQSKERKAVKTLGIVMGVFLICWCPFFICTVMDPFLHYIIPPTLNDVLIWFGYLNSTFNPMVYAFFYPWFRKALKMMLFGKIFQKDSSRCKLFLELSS
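System: CHO RD-HGA16 cells carrying human TAAR1 plus Gα16; Incubation: 17-24 h seeding, 75 min 37 °C dye, 30 min RT; Measured by: Fluo-8 fluorescence, 5 s baseline then 140 s kinetic read; Control set: DMSO and PEA EC100; Replication: single well for each compound.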
CHO parental Ca = signal in parental CHO cells, OX1R antagonist counter-screen. actives 0.63% (n = 330,000). inhibition, % at 5.6 µM. parental CHO-K1, ATP-induced calcium, Fluo-8 fluorescence. AID 463079;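 active = inhibition above that plate's mean sample inhibition plus 3 SD, cut at about 26% in these data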;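 note: 0% = ATP-challenged DMSO wells and 100% = DMSO wells without ATP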
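Test system: parental CHO cells; detection: calcium-sensitive Fluo-8 fluorescence; evaluation: percent inhibition of calcium signal; also added: ATP as calcium-mobilizing challenge; repeats: one well per compound; control set: ATP-challenged DMSO wells low, unchallenged DMSO wells high; compound: single nominal dose of 5.6 µM per compound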
OX1R antag-2 = human HCRTR1 antagonism. O43613. CHO/OX1R cells, Fluo-8 calcium fluorescence, orexin A. inhibition, % at 5 µM. actives 0.43% (n = 330,000);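 active = inhibition above its plate's threshold, mean inhibition of all tested compounds on the plate plus 3 SD, cut at about 37% in these data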;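 note: 0% = orexin A challenge wells and 100% = SB-334867-A antagonist wells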
TAAR1 antag = antagonists of human TAAR1; actives 1.5% (n = 360,000); inhibition, % at 3 µM; AID 624466; Q96RJ0; CHO RD-HGA16 TAAR1, Fluo-8 calcium fluorescence, antagonist;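 active = inhibition above a per-plate cutoff, the mean inhibition of test compounds on that plate plus 3 SD, cut at about 49% in these data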;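 note: 0% = DMSO plus EC80 beta-PEA response and 100% = DMSO alone without agonist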
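test system = CHO RD-HGA16 cells bearing hTAAR1 | replication = singlicate | controls = DMSO-only wells and EC80 β-PEA-stimulated wells | reagent = EC80 β-phenethylamine stimulus | read-out basis = percent inhibition of PEA-evoked calcium signal, max/basal emission ratio | schedule = seeding 17-24 h prior, 75-min 37 °C, 30-min RT dye loading | signal = kinetic Fluo-8 calcium fluorescence measurement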
NTR1 agonist = agonists of human neurotensin receptor NTR1. actives 0.17% (n = 330,000). NTR1-U2OS beta-arrestin-GFP spot imaging, agonist mode. P30989. activation, % at 20 µM;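 active = activation at or above 40% of the spot to cytoplasm intensity ratio, with at least 20 cells analyzed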;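 note: 0% = DMSO without peptide and 100% = 100 nM NTR1 peptide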
Target sequence (P30989 whole entry, looked up): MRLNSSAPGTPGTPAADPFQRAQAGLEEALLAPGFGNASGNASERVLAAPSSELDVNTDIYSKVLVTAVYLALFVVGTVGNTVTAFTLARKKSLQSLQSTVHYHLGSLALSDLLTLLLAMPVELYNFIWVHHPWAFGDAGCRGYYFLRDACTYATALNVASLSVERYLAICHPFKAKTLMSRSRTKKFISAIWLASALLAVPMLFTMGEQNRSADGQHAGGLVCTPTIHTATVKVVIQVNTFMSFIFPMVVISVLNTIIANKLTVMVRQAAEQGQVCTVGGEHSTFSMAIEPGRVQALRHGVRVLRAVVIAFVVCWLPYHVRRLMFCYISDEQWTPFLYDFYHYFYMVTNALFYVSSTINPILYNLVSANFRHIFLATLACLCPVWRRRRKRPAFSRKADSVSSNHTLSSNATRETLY
Numbers without * were called inactive; nt = no result shown.

SMILES | OX1R antag-1 | TAAR1 ag | CHO parental Ca | OX1R antag-2 | TAAR1 antag | NTR1 agonist
O=C(/C=C\c1ccco1)Nc1nc(-c2ccccc2)cs1 | 10 | 1 | -6 | -9 | -42 | 0
O=c1[nH][nH]c2c1C(c1ccc(F)cc1)OC(CCc1ccccc1)C2 (stereo not drawn) | nt | 2 | nt | nt | -14 | nt
C=CCCN1[C@@H](Cc2ccccc2)COc2ccccc2S1(=O)=O | nt | 0 | nt | nt | 19 | nt
Cn1c(=NC(=O)CS(=O)(=O)c2ccccc2)sc2ccccc21 | 1 | 1 | -6 | -13 | 1 | 0
CCOC(=O)N1CCN(C2=C(NS(=O)(=O)c3ccc(Br)cc3)C(=O)c3ccccc3C2=O)CC1 | nt | 0 | nt | nt | 6 | nt
Cc1cc(S(=O)(=O)NCc2ccccc2)ccc1OCC(=O)NCc1ccccn1 | 26 | 2 | 2 | -6 | 7 | 0
Cc1cc(N=Nc2ccccc2C(=O)O)c(C)c(C)c1O | 50* | 0 | 6 | -3 | -27 | 2
O=S1(=O)c2cccc3cccc(c23)N1Cc1nnc(-c2ccccc2Br)o1 | 72 | 12 | 32* | 11 | 29 | 7
CCc1cnc(Nc2nc(C(N)c3ccccc3Cl)cs2)nc1 (stereo not drawn) | nt | 29 | nt | nt | -11 | nt
CCOC(=O)c1ccc(-c2ccc3c(=O)c4ccccc4n(C)c3c2)cc1F | 66* | 7 | -3 | 8 | 6 | 5
COc1ccc(CN(C)S(=O)(=O)c2nnc(NC(=O)c3ccccc3)s2)cc1OC | 22 | 3 | -9 | -8 | -39 | -1
O=C(N[C@H](C(=O)N1CCC[C@H]1C(=O)NC1CCCC1)C1CCCCC1)c1ccccn1 | nt | 0 | nt | nt | -15 | nt
O=C(Nc1ccc(F)c(F)c1)C1CCN(S(=O)(=O)c2cccs2)CC1 | 10 | 23 | -13 | -4 | 3 | -2
Clc1ccc(OCCN2CCN(c3ncnc4sccc34)CC2)cc1 | 49* | 13 | 11 | 5 | 17 | 1
O=[N+]([O-])c1ccc(N=Nc2c(Cl)cc(O)cc2Cl)cc1 | 58* | 3 | 67* | 39* | 59* | nt
O=C(NNC(=O)c1ccccc1Cl)c1cc2cc(OC(F)(F)F)ccc2[nH]1 | 3 | 1 | -5 | -11 | 12 | -1
O=C(CSc1ccc2ccccc2n1)N1CCC(c2noc3ccc(F)cc23)CC1 | 55* | 8 | -10 | 3 | 31 | 7
CC(CC(=O)N1CCN(c2cccc(Cl)c2)CC1)S(=O)(=O)c1ccc2c(c1)NC(=O)CO2 (stereo not drawn) | 60* | 17 | 78* | 57* | 79* | 3
Cc1ccc(C)c(NC(=O)[C@@H]2CCCN2S(=O)(=O)c2ccccc2F)c1 | 43* | 5 | -10 | 21 | 10 | -1
O=C(CN1C(=O)C(=O)c2ccccc21)OCN1C(=O)c2ccccc2C1=O | 44* | 0 | -8 | -10 | -16 | -2
O=S(=O)(c1ccc(OC(F)(F)F)cc1)N1CCC(O)(c2cccc(C(F)(F)F)c2)CC1 | 6 | 43* | 14 | 15 | 36 | 12
Cc1ccc(CC(=O)NCCCn2ccnc2)cc1 | 17 | 0 | 10 | -12 | -16 | 2
CCn1c(N2CCN(S(=O)(=O)c3ccccc3C(F)(F)F)CC2)nc2ccccc21 | 17 | 24 | -2 | -12 | 42 | 0
COc1ccc(NC(=O)N(Cc2cc3cc(C)ccc3[nH]c2=O)CC2CCCO2)cc1 (stereo not drawn) | 7 | 0 | -20 | -24 | -15 | 0
CC(C)OC(=O)CSc1nnc(-c2ccc(Cl)cc2Cl)o1 | 16 | 4 | -14 | -21 | -7 | 0
SMILES | OX1R antag-1 | TAAR1 ag | CHO parental Ca | OX1R antag-2 | TAAR1 antag | NTR1 agonist
COc1ccc(CCNC(=O)c2cccc(C(=O)NCCc3ccc(OC)cc3)n2)cc1 | 9 | 7 | -26 | -24 | 54* | 1
COc1cc2c(cc1NC(=O)CSc1nnc(Cc3cccs3)n1Cc1ccco1)oc1ccccc12 | 36 | nt | -19 | 8 | nt | 10
Cc1ccc(CN2CCC[C@]3(N[C@H](c4ccc(C(F)(F)F)cc4)[C@@H]4C(=O)N(Cc5ccccc5)C(=O)[C@@H]43)C2=O)cc1 | nt | 1 | nt | nt | -42 | nt
C[C@@H]1CC=C[C@@H]2[C@H]1C(=O)N(Cc1ccccc1)[C@H]2c1cccc(Br)c1 | 20 | 1 | -32 | 0 | -22 | 6
O=C(CSc1nnc(-c2cccs2)n1C1CC1)NC1CCS(=O)(=O)C1 (stereo not drawn) | 1 | 8 | -3 | -7 | -7 | 6
CCc1nc(Nc2ccc(OC)c(OC)c2)c2nnn(Cc3ccccc3Cl)c2n1 | 25 | 4 | 30* | -4 | 20 | 18
O=C(Nc1ccc2c(c1)OCCO2)c1ccc(Br)c(S(=O)(=O)N2CCOCC2)c1 | nt | 18 | nt | nt | 54* | nt
CCOC(=O)c1nn(-c2ccc(C)c(C)c2)c(=O)c(C#N)c1C | 44* | 2 | -18 | -30 | -24 | 1
O=C1NC[C@H](c2ccccc2)OC(=O)[C@H](Cc2ccc(F)cc2)CC/C=C/C[C@H]1CC(=O)N(CCO)Cc1ccccc1 | 39 | 41* | -17 | 5 | 62* | 11
O=C(Nc1ccccc1N1CCN(C(=O)c2ccc(Cl)cc2)CC1)c1cccc([N+](=O)[O-])c1 | 20 | 7 | -14 | -9 | 51* | 4
CCOC(=O)c1cc2c(=O)n3cccc(C)c3nc2n(CC(C)C)c1=NC(=O)c1ccco1 | 54* | 5 | -15 | -21 | -37 | 6
CN1OC[C@@H]2CN3C(=NCCc4ccccc4)Sc4ccccc4[C@@H]3C[C@@H]21 | nt | 23 | nt | nt | -16 | nt
CCCCOCCCNC(=O)C[C@H]1C[C@@]2(C(=O)OC)C(=C[C@H](C3CCCC3)O[C@@H]2C)N(Cc2ccccc2)C1=O | nt | -2 | nt | nt | -31 | nt
O=C(CCCNS(=O)(=O)c1cccc2nsnc12)N1CCCCC1 | 51 | 8 | 3 | -14 | -10 | 0
CC(c1ccco1)N(C(=O)c1ccccc1NS(=O)(=O)c1cc([N+](=O)[O-])ccc1Cl)c1ccccn1 (stereo not drawn) | 72* | 7 | -16 | -15 | 32 | 4
CCCCCCCC[n+]1cccc2c3ccccc3ccc21 | 20 | 1 | 63* | 36 | 1 | 17
COC(=O)c1ccccc1NC(=O)CCCn1nc([N+](=O)[O-])c(Br)c1C | 75* | -1 | -17 | 4 | -5 | 0
CNc1cc(CSC)nc(SCc2ccc(Cl)c(Cl)c2)n1 | 49* | 2 | -17 | 55* | 13 | 10
O=[N+]([O-])c1cccc(NC(=S)NCCc2ccccc2)c1 | 53* | 10 | 17 | -20 | 23 | -2
CC(C)C[C@H]1COc2c(Cl)cccc2S(=O)(=O)N1Cc1ccc(F)cc1F | nt | 0 | nt | nt | 31 | nt
NCC12CC3CC(C1)CC(c1ccc(Br)cc1)(C3)C2 | 2 | 42* | -4 | -8 | 22 | 13
COc1cc(/C=N/n2c(C)nc3ccccc3c2=O)cc(OC)c1O | 3 | 0 | -16 | 10 | -9 | 0

Screening results deposited in PubChem BioAssay by several laboratories.
